Experiments:
Acetylcholinesterase [1] = molecular target: T1, Acetylcholinesterase (Homo sapiens, UniProt P22303); experiment: Inhibitory concentration against acetylcholinesterase
Hormone-sensitive lipase = molecular target: T2, Hormone-sensitive lipase (Homo sapiens, UniProt Q05469); experiment: Inhibition of hormone sensitive lipase (HSL).
T2 sequence (Q05469 whole entry): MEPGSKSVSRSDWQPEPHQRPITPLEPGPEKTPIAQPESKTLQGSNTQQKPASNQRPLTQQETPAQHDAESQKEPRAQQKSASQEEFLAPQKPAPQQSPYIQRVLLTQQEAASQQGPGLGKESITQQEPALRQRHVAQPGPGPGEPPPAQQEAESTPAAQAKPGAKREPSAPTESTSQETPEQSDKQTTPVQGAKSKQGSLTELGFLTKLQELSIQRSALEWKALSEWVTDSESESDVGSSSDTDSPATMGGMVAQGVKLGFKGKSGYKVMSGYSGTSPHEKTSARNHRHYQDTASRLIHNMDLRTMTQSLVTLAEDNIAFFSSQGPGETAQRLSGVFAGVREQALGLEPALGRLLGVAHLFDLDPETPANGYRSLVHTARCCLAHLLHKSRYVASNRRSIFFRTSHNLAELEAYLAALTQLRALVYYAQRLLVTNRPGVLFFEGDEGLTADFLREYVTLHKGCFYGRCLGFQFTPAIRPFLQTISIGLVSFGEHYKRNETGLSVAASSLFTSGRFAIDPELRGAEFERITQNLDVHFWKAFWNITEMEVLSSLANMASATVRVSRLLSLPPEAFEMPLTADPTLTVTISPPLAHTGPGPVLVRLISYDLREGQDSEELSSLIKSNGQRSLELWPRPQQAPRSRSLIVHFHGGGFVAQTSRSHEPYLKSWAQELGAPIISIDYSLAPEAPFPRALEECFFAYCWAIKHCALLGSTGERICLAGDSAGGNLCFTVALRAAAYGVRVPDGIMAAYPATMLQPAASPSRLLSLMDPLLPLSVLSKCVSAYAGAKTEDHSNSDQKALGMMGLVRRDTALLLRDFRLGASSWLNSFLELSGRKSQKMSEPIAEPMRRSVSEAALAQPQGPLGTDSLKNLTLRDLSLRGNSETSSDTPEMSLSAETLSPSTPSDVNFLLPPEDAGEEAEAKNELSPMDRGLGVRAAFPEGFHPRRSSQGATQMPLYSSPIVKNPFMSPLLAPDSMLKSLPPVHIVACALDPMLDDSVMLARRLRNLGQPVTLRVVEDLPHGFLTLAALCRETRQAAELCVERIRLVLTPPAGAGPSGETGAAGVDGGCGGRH

Cholinesterase = Cholinesterase (Homo sapiens, UniProt P06276); experiment: Inhibitory concentration against butyrylcholinesterase.
[2] = molecular target: Lipoprotein lipase (Bos taurus) (UniProt P11151); experiment: Compound was tested to inhibit lipoprotein lipase (LPL)
[3] = molecular target: T3, Hepatic triacylglycerol lipase (Homo sapiens, UniProt P11150); experiment: Compound was tested to inhibit hepatic lipase (HL)
T3 sequence (P11150 whole entry): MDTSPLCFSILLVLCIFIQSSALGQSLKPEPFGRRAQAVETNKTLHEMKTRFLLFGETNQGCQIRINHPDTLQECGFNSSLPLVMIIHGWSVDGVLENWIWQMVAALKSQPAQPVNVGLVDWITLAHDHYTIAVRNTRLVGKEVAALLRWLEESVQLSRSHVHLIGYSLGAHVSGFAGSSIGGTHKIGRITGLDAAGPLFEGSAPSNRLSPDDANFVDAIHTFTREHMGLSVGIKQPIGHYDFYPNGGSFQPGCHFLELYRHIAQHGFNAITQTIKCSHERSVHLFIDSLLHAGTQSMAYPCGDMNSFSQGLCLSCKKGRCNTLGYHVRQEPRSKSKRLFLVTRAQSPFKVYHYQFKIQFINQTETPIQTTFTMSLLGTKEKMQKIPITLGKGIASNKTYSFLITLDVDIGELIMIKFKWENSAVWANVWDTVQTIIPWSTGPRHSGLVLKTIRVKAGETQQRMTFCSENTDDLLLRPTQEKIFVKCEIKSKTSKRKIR
Outline: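 Emulsion assay with a fluorochrome (NBD)-labeled triacylglyceride in phosphatidylcholine/phosphatidylinositol 3:1 micelles, diluted in PED-BSA buffer pH 7.0. HL (1 μg/mL) and inhibitor in DOC buffer (10 mM TRIS-HCl pH 8.5, 5 mM deoxycholate) preincubated 70 min at 25 °C, then added with NaCl and TRIS pH 8.5. Fluorescence (ex 450/em 545 nm) read at 0 and 120 min, 37 °C. Inhibitor top concentration 100 μM, six 5-fold dilutions, duplicates; sigmoidal variable-slope IC50 fit.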

[4] = molecular target: T4, Pancreatic triacylglycerol lipase (Homo sapiens, UniProt P16233); experiment: Compound was tested to inhibit pancreatic lipase (PL)
T4 sequence (P16233 whole entry): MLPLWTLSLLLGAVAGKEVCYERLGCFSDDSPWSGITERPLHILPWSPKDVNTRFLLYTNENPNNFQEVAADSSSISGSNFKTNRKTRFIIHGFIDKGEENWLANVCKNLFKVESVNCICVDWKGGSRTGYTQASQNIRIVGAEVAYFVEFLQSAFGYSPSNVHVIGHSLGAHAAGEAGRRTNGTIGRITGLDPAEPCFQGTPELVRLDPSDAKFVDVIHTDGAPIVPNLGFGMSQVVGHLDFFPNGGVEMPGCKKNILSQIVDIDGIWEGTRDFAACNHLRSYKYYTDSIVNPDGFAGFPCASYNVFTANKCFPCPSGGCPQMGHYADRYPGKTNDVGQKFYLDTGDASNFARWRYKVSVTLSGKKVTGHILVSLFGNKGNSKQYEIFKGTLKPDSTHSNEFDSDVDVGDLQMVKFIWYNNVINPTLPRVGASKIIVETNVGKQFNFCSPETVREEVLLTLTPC
Outline: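 PL (1 μg/mL) plus colipase (5 μg/mL) preincubated with inhibitor 40 min at 25 °C. Then combined with TRIS buffer pH 8.0 (NaCl, 1 mM NaTDC) and labeled triacylglyceride emulsion prepared in TRIS pH 8.0 with 8 mM NaTDC, 0.3 M NaCl, 2 mM CaCl2. Fluorescence (ex 450/em 545 nm) read at 0 and 60 min, 37 °C. Six concentrations from 100 μM in 5-fold steps, duplicates; sigmoidal IC50 fit.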

Acetylcholinesterase [5] = molecular target: T1, Acetylcholinesterase; experiment: Inhibitory concentration against acetylcholinesterase; non classical inhibitor, maximum HSL inhibition of […]%

Sequence of Cholinesterase (P06276 whole entry): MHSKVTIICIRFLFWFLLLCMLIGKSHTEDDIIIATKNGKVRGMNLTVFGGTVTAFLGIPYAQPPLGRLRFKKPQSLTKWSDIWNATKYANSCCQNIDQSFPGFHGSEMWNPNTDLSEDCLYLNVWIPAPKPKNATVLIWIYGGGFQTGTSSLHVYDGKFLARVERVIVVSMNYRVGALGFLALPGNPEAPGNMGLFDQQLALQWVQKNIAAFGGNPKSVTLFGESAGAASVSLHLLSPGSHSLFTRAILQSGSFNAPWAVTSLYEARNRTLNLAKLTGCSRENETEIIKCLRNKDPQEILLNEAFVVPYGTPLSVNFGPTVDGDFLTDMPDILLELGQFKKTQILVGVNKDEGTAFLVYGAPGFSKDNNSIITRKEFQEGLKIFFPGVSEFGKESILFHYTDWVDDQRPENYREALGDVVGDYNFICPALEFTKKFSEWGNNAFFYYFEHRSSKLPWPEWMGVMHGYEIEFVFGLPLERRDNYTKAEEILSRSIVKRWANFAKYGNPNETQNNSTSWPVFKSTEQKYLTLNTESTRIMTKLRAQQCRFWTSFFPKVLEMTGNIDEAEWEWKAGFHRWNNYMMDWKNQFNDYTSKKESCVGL
T1 sequence (P22303 whole entry): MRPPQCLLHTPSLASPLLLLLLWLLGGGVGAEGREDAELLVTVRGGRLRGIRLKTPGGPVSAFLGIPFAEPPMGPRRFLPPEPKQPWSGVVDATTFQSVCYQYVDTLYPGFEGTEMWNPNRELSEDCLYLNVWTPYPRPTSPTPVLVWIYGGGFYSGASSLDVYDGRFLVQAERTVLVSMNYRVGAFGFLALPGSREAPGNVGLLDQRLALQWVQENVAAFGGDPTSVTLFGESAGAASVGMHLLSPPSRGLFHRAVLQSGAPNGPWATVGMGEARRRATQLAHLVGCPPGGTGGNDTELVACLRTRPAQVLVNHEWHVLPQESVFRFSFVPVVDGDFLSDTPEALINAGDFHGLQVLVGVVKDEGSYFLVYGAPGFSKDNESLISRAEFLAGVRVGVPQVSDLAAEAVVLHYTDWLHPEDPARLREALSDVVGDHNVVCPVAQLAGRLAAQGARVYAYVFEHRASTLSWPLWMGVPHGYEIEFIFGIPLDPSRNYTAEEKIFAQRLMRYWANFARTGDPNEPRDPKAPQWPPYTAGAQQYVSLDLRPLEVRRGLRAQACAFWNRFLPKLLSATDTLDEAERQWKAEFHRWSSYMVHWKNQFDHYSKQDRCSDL
Sequence of Lipoprotein lipase (Bos taurus) (P11151 whole entry, looked up): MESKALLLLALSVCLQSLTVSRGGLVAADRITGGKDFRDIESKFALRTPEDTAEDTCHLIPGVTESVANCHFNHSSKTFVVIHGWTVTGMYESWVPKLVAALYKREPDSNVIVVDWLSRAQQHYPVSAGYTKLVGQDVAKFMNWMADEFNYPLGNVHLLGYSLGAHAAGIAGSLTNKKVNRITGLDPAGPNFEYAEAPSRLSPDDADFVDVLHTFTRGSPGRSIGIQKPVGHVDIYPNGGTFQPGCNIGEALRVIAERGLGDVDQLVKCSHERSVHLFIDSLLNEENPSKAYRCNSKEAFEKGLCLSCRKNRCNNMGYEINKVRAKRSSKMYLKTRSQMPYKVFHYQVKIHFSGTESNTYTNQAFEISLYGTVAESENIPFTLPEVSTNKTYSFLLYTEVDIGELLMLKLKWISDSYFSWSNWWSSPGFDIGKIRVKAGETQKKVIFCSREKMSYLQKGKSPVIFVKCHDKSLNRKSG

CSc1nc(-c2ccc(C)cc2)nn1C(=O)N1CCOCC1
IC50 (Acetylcholinesterase [1]): > 50000 nM
IC50 (Hormone-sensitive lipase): 4000 nM
IC50 (Cholinesterase): 2000 nM

CSc1nc(-c2ccc(OC(F)(F)F)cc2)nn1C(=O)N(C)c1ccccc1
IC50 (Acetylcholinesterase [1]): > 50000 nM
IC50 [2]: > 50000 nM
IC50 (Hormone-sensitive lipase): 250 nM
IC50 [3]: > 50000 nM
IC50 [4]: > 50000 nM
IC50 (Cholinesterase): > 50000 nM

O=C(N1CCCCC1)n1nc(-c2ccc(Cl)cc2)nc1SCC1CC1
IC50 (Acetylcholinesterase [1]): 100 nM
IC50 (Hormone-sensitive lipase): 200 nM
IC50 (Cholinesterase): 900 nM

CSc1nc(-c2ccc(C)cc2)nn1C(=O)N(C)c1ccccc1
IC50 (Acetylcholinesterase [1]): 2400 nM
IC50 (Hormone-sensitive lipase): 100 nM

Cc1c(C(C)C)c(=O)on1C(=O)N1CCC[C@H](C)C1
IC50 (Acetylcholinesterase [1]): 17000 nM
IC50 [2]: > 50000 nM
IC50 (Hormone-sensitive lipase): 170 nM
IC50 [3]: > 50000 nM
IC50 [4]: > 50000 nM
IC50 (Cholinesterase): > 50000 nM

CSc1nc(-c2ccc(C(F)(F)F)cc2)nn1C(=O)N(C)C
IC50 (Acetylcholinesterase [1]): 500 nM
IC50 (Hormone-sensitive lipase): 100 nM
IC50 (Cholinesterase): 100 nM

CSc1nc(-c2ccc3ccccc3c2)nn1C(=O)N(C)C
IC50 (Acetylcholinesterase [1]): 50 nM
IC50 (Hormone-sensitive lipase): 2000 nM
IC50 (Cholinesterase): 130 nM

CCSc1nc(-c2ccc(OC)cc2)nn1C(=O)N1CCOCC1
IC50 (Acetylcholinesterase [1]): > 50000 nM
IC50 (Hormone-sensitive lipase): 9000 nM
IC50 (Cholinesterase): 4000 nM

CCCCCCSc1nc(-c2ccc(Cl)cc2)nn1C(=O)N1CCCCC1
IC50 (Acetylcholinesterase [1]): < 10 nM
IC50 (Hormone-sensitive lipase): > 50000 nM
IC50 (Cholinesterase): > 50000 nM

CSc1nc(-c2ccc(Cl)cc2)nn1C(=O)N(C)C
IC50 (Acetylcholinesterase [1]): 100 nM
IC50 (Hormone-sensitive lipase): 20 nM
IC50 (Cholinesterase): < 10 nM

COc1nn(-c2ccc(NC(=O)c3ccc(C(C)(C)C)cc3)cc2)c(=O)o1
IC50 (Acetylcholinesterase [1]): > 50000 nM
IC50 [2]: 200 nM
IC50 (Hormone-sensitive lipase): 23 nM
IC50 [3]: 1800 nM
IC50 [4]: > 10000 nM
IC50 (Cholinesterase): > 50000 nM

CCCCCCSc1nc(-c2ccc(C)cc2)nn1C(=O)N(C)c1ccccc1
IC50 (Acetylcholinesterase [1]): > 50000 nM
IC50 (Hormone-sensitive lipase): 700 nM

CCSc1nc(-c2ccc(OC)cc2)nn1C(=O)N(C)c1ccccc1
IC50 (Acetylcholinesterase [1]): 1100 nM
IC50 (Hormone-sensitive lipase): 300 nM

CCCCCCSc1nc(-c2ccc(Cl)cc2)nn1C(=O)N(C)c1ccccc1
IC50 (Acetylcholinesterase [1]): > 50000 nM
IC50 (Hormone-sensitive lipase): 400 nM

CN(C(=O)n1nc(-c2ccc(Cl)cc2)nc1SCC(F)(F)F)c1ccccc1
IC50 (Acetylcholinesterase [1]): > 50000 nM
IC50 [2]: > 50000 nM
IC50 (Hormone-sensitive lipase): 170 nM
IC50 [3]: > 50000 nM
IC50 [4]: > 50000 nM
IC50 (Cholinesterase): > 50000 nM

CCOc1nn(-c2cccc(OCc3ccccc3)c2)c(=O)o1
IC50 (Acetylcholinesterase [1]): 750 nM
IC50 [2]: > 10000 nM
IC50 (Hormone-sensitive lipase): 1100 nM
IC50 [3]: 15000 nM
IC50 [4]: > 10000 nM
IC50 (Cholinesterase): 920 nM

CSc1nc(-c2ccc(Cl)cc2)nn1C(=O)N1CCCCC1
IC50 (Acetylcholinesterase [1]): 26 nM
IC50 (Hormone-sensitive lipase): 100 nM
IC50 (Cholinesterase): 900 nM

COc1ccc(-c2nc(SC)n(C(=O)N(C)C)n2)cc1
IC50 (Acetylcholinesterase [1]): 800 nM
IC50 (Hormone-sensitive lipase): 900 nM
IC50 (Cholinesterase): 410 nM

CN(C(=O)n1nc(-c2ccc(Cl)cc2)nc1SCC1CC1)c1ccccc1
IC50 (Acetylcholinesterase [5]): Non classical inhibitor
IC50 (Hormone-sensitive lipase): 62 nM

CCCSc1nc(-c2ccc(Cl)cc2)nn1C(=O)N(C)C
IC50 (Acetylcholinesterase [1]): 300 nM
IC50 (Hormone-sensitive lipase): 60 nM
IC50 (Cholinesterase): 100 nM

CSc1nc(-c2ccc(Cl)cc2)nn1C(=O)N1CCOCC1
IC50 (Acetylcholinesterase [1]): > 50000 nM
IC50 (Hormone-sensitive lipase): 2000 nM
IC50 (Cholinesterase): 14000 nM

O=C(N1CCCCC1)n1nc(-c2ccc(Cl)cc2)nc1SCC(F)(F)F
IC50 (Acetylcholinesterase [1]): 300 nM
IC50 (Hormone-sensitive lipase): 400 nM
IC50 (Cholinesterase): 1000 nM

O=C(N1CCOCC1)n1nc(-c2ccc(Cl)cc2)nc1SCC(F)(F)F
IC50 (Acetylcholinesterase [1]): > 50000 nM
IC50 (Hormone-sensitive lipase): 9000 nM
IC50 (Cholinesterase): > 50000 nM

CSc1nc(-c2ccc(-c3ccccc3)cc2)nn1C(=O)N(C)C
IC50 (Acetylcholinesterase [1]): 560 nM
IC50 (Hormone-sensitive lipase): 1500 nM
IC50 (Cholinesterase): 230 nM

Cc1ccc(-c2nc(SCC(F)(F)F)n(C(=O)N(C)C)n2)cc1
IC50 (Acetylcholinesterase [1]): 200 nM
IC50 (Hormone-sensitive lipase): 600 nM
IC50 (Cholinesterase): 460 nM

CCCCCCSc1nc(-c2ccc(Cl)cc2)nn1C(=O)N1CCOCC1
IC50 (Acetylcholinesterase [1]): > 50000 nM
IC50 (Hormone-sensitive lipase): > 50000 nM
IC50 (Cholinesterase): > 50000 nM

CCSc1nc(-c2ccc(Cl)cc2)nn1C(=O)N(C)C
IC50 (Acetylcholinesterase [1]): 56 nM
IC50 (Hormone-sensitive lipase): 210 nM
IC50 (Cholinesterase): 50 nM

CSc1nc(/C=C/c2ccccc2)nn1C(=O)N(C)C
IC50 (Acetylcholinesterase [1]): < 10 nM
IC50 (Hormone-sensitive lipase): > 50000 nM
IC50 (Cholinesterase): 370 nM

CSc1nc(-c2ccc(OC(F)(F)F)cc2)nn1C(=O)N(C)C
IC50 (Acetylcholinesterase [1]): 800 nM
IC50 (Hormone-sensitive lipase): 100 nM
IC50 (Cholinesterase): 200 nM

CSc1nc(-c2ccc(C)cc2)nn1C(=O)N(C)C
IC50 (Acetylcholinesterase [1]): 800 nM
IC50 (Hormone-sensitive lipase): 30 nM
IC50 (Cholinesterase): 200 nM

CCCCCCSc1nc(-c2ccc(C)cc2)nn1C(=O)N(C)C
IC50 (Acetylcholinesterase [1]): 200 nM
IC50 (Hormone-sensitive lipase): > 50000 nM
IC50 (Cholinesterase): 300 nM

CSc1nc(-c2ccc(Cl)cc2)nn1C(=O)N(C)c1ccccc1
IC50 (Acetylcholinesterase [1]): 1400 nM
IC50 (Hormone-sensitive lipase): 160 nM

— ChEMBL document CHEMBL1148382, “Synthesis and structure-activity relationship for a novel class of potent and selective carbamoyl-triazole based inhibitors of hormone sensitive lipase” (J Med Chem, 2004)
